F508del corr: F508del CFTR correction, initial screen, CFBE line, single point; CFBE cells, YFP halide quenching; stimulated with forskolin plus potentiator P3; % fluorescence drop versus neutral controls; activity (quench increase), % at 7.58 µM; hit rate 0.36% among 350,000; AID 720511, 2013;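 active means mean added fluorescence quench of at least 8% versus neutral control, with both replicates also reaching 8%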;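 further: cells transiently co-express mutant CFTR-F508del with the halide-sensitive YFP; corrector assay measuring rescue of mutant channel to the surface after 24 h compound exposure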
rRNA inh HTS: reduced GFP signal of wild-type E. coli, primary screen, bacterial rRNA inhibitor project, GFP/RFP fluorescence, OD600, single point; hit rate 1.6% among 350,000; GFP signal change (wild-type ribosome), % (concentration not given with the values); E. coli WT GFP vs humanized-ribosome RFP mutants, 24 h; active compounds read low; DMSO median 0, no signal -100;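 active means significant combined selectivity score with lowered wild-type GFP, culture density cut under 30%, mutant RFP and density less affected; inactive means any of these conditions unmet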
Cneo AK release: Cryptococcus neoformans cell lysis inducers, primary screen, AK release luminescence, single concentration; lysis activity, % at 15 µM; AID 651654, 2012; C. neoformans lysis, adenylate kinase release luminescence, 4 h; normalised: neutral wells 0, clomiphene wells 100; hit rate 0.2% among 360,000;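 active means mean lysis activity across replicates of at least 80%, whatever share of replicates individually reach that level; inactive means mean lysis activity below 80%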
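Test system: log-phase Cryptococcus neoformans yeast cells; Quantity: yeast cell density of 5 × 10^6 cells/mL; Buffer or medium: YPD; Doses: single compound concentration per well; Timing: 4 h at 37 °C static, read 1 h later; Measured by: AK luminescence; Read-out basis: lysis from increased AK signal; Control set: Clomiphene as positive control.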
CaV13 ICDI inh: Primary screen for inhibitors of IQ motif and Ca2+-dependent inactivation inhibitor domain binding in CACNA1D, Förster resonance energy transfer in living cells, …; HEK cells, CFP/YFP FRET ICDI-IQ, plate reader, 10 min; percent FRET-ratio fall versus neutral wells; inhibition, % at 12.3 µM; hit rate 0.098% among 340,000;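 active means mean replicate inhibition of at least 30% and at least 1% of replicates passing that level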;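 further: 0% = median of the neutral control wells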
Numbers without * were called inactive. An excerpt weighted towards active compounds, which were near 1.7% of everything screened.

For O=C(Nc1ccc(S(=O)(=O)N2CCCCCC2)cc1)c1[nH]ncc1[N+](=O)[O-] the results were F508del corr -3, rRNA inh HTS -40*, Cneo AK release -2 and CaV13 ICDI inh -6.
Screening O=C(Cc1ccncc1)N[C@H]1CC[C@@H](CCn2cc(-c3ccccc3F)nn2)O[C@@H]1CO returned F508del corr 0, rRNA inh HTS -1 and Cneo AK release 1.
Screening COCC(=O)N(C)C[C@H]1Oc2ncc(C3=CCCC3)cc2C(=O)N([C@H](C)CO)C[C@@H]1C returned F508del corr -2, rRNA inh HTS -2 and Cneo AK release 6.
O=C1CN(S(=O)(=O)Cc2ccccc2)C[C@@H]2[C@@H](c3ccc(C#Cc4cccc(F)c4)cc3)[C@H](CO)N12 was read as F508del corr 8.1* and rRNA inh HTS 2.
`O=C(CC1CC1)N1[C@H](CO)[C@@H](c2ccccc2)C12CN(Cc1ccccc1F)C2` gave F508del corr 1 and rRNA inh HTS -6.
Screening C[C@H]1CN([C@@H](C)CO)S(=O)(=O)c2ccc(C#Cc3ccccn3)cc2O[C@H]1CN(C)Cc1ccccc1 returned F508del corr -1, rRNA inh HTS -6 and Cneo AK release 0.
For CCC(=O)Nc1ccc2c(c1)C(=O)N(C)C[C@@H](OC)[C@H](C)CN[C@H](C)CO2 the results were F508del corr -1, rRNA inh HTS 0 and Cneo AK release -11.
Screening COC(=O)c1ccc(S(=O)(=O)N2CCc3ccccc32)cc1 returned F508del corr 12*, rRNA inh HTS -13, Cneo AK release -4 and CaV13 ICDI inh -3.
C[C@@H]1CCCCO[C@@H](CN(C)S(C)(=O)=O)[C@@H](C)CN([C@H](C)CO)C(=O)c2cc(NC(=O)Nc3cccc4ccccc34)ccc2O1 was read as F508del corr 3, rRNA inh HTS 1 and Cneo AK release 1.
`O=C(Cc1ccncc1)NCC[C@@H]1CC[C@H](NC(=O)C2CCCCC2)[C@@H](CO)O1` gave F508del corr -1, rRNA inh HTS 1 and Cneo AK release -2.
Screening COc1ccc(CN(C)C[C@@H]2OCCCC[C@H](C)Oc3ccc(N(C)C)cc3C(=O)N([C@H](C)CO)C[C@@H]2C)cc1 returned F508del corr -3, rRNA inh HTS -1 and Cneo AK release 94*.
Screening C[C@H]1CN([C@@H](C)CO)C(=O)Cc2cc(NS(=O)(=O)c3ccc(F)cc3)ccc2O[C@@H]1CN(C)S(=O)(=O)c1ccc(F)cc1 returned F508del corr 3, rRNA inh HTS -1 and Cneo AK release 98*.
Screening N/C(=N/OC(=O)c1ccccc1Cl)c1nonc1N returned F508del corr -4, rRNA inh HTS -23* and CaV13 ICDI inh -4.
O=C1C(Cl)=C(NCCc2ccccc2)C(=O)c2ccccc21 was read as F508del corr -8, rRNA inh HTS -37*, Cneo AK release 2 and CaV13 ICDI inh -10.
CCS(=O)(=O)N1CCN(c2ccccc2F)CC1 was read as Cneo AK release -5.
`Cc1noc(C)c1S(=O)(=O)Nc1ccc2c(c1)CC(=O)N([C@H](C)CO)C[C@@H](C)[C@H](CN(C)CC1CC1)O2` gave F508del corr -1, rRNA inh HTS 2 and Cneo AK release 1.
NC(=S)N/N=C/c1ccc(-c2cc(Cl)ccc2Cl)o1 was read as F508del corr -1, rRNA inh HTS -21*, Cneo AK release 111* and CaV13 ICDI inh -8.
Cc1cccn2c(=O)c3cc(C(N)=S)c(=N)n(CCCOC(C)C)c3nc12 was read as Cneo AK release 3 and CaV13 ICDI inh 34*.
For COc1ccc(NC(=O)Nc2ccc3c(c2)C(=O)N([C@@H](C)CO)C[C@@H](C)[C@@H](CN(C)C(=O)NC2CCCCC2)OCCCC[C@@H](C)O3)cc1 the results were F508del corr 2, rRNA inh HTS -1 and Cneo AK release 0.
For CCCN1[C@@H]2c3ccc(-c4cncnc4)c(=O)n3C[C@@H]2[C@@H](CO)[C@@H]1C(=O)OC the results were rRNA inh HTS -1 and Cneo AK release -2.
`COc1ccc(-n2c(-c3ccc(Cl)cc3Cl)n[nH]c2=S)c(OC)c1` gave F508del corr 2, rRNA inh HTS -32*, Cneo AK release 1 and CaV13 ICDI inh -3.
`CCS(=O)(=O)NCC[C@H]1CC[C@H](NC(=O)C2CCCC2)[C@@H](CO)O1` gave F508del corr 3, rRNA inh HTS -1 and Cneo AK release -2.
Screening C[C@H]1CCCCO[C@H](CN(C)Cc2ccncc2)[C@@H](C)CN([C@@H](C)CO)C(=O)c2cc(N(C)C)ccc2O1 returned F508del corr -1, rRNA inh HTS 3 and Cneo AK release -3.
Screening COc1ccc(CN(C)C[C@@H]2Oc3c(NC(=O)Nc4ccc(F)cc4)cccc3C(=O)N([C@@H](C)CO)C[C@H]2C)cc1 returned F508del corr 2, rRNA inh HTS -4 and Cneo AK release -1.
O=C(CCl)Nc1cn(-c2ccccc2)nc1-c1ccc(F)cc1 was read as F508del corr 3, rRNA inh HTS -24* and CaV13 ICDI inh 0.
Screening COc1ccccc1CNc1cncnc1 returned F508del corr 2, rRNA inh HTS -23*, Cneo AK release 1 and CaV13 ICDI inh -10.
For COc1cc(-c2nc3ccccc3s2)ccc1O the results were Cneo AK release 2 and CaV13 ICDI inh -11.
Screening FC(F)(F)COc1nc(N/N=C/c2cccnc2)nc(N2CCCCC2c2ccccn2)n1 (stereo not drawn) returned F508del corr 1, rRNA inh HTS -33*, Cneo AK release 8 and CaV13 ICDI inh 2.
Cc1cc(-c2onc3ccc(Cl)cc23)ccc1O was read as F508del corr 4, rRNA inh HTS -31*, Cneo AK release -8 and CaV13 ICDI inh -15.
Screening C[C@@H]1CCCCO[C@H](CN(C)C)[C@H](C)CN([C@H](C)CO)C(=O)c2cc(NS(=O)(=O)c3ccc(Cl)cc3)ccc2O1 returned F508del corr -4, rRNA inh HTS 1 and Cneo AK release -5.
`Cc1ccc(C2C3=C(CC(C)(C)CC3=O)NC3=C2C(=O)c2ccccc23)cc1` (stereo not drawn) gave CaV13 ICDI inh 0.
For O=C(Cc1ccc(NC(=O)C2CCCN(C(=O)CCc3ccccc3)C2)cc1)Nc1cccc(C(=O)N2CCCC2)c1 (stereo not drawn) the results were F508del corr 5, rRNA inh HTS -15*, Cneo AK release 1 and CaV13 ICDI inh -5.
